Published values gathered from unrelated publications.
Each line is one published result; the experiments were not run side by side.
Cell line: NCI-H460
Observed: cell growth or viability

O=C(O)c1cc(O)c(O)c(O)c1  IC50 (MTT): 14.9 µM
COc1cc2oc(-c3ccc(O)cc3)cc(=O)c2c(O)c1OC  IC50 (48 h): 26.2 µM
COc1cc(N(C)CCN(C)C)c(NC(=O)C=C(C)C)cc1Nc1nc(N2CCc3sccc3C2)c2sccc2n1  IC50 (MTT): 0.533 µM
CC(=O)c1cccc(/N=N/c2cc(/C=C/C(=O)O)ccc2O)c1  IC50 (MTT): > 50 µM
COc1ccc(C/C=C(/CO)c2ccc(OC)cc2)cc1  IC50 (MTT; 24 h): 30.9 µg/mL
OCc1ccc2c(c1C#Cc1ccc(O)cc1)C(c1ccc(O)cc1)(c1ccc(O)cc1)c1cc(O)ccc1-2  IC50 (MTT; 48 h): > 50 µM
O=c1[nH]cc(F)c(=O)[nH]1  IC50 (MTT; 72 h): 3 µM
CC(=O)O[C@H]1CC[C@]2(C)[C@H]3CC=C4[C@@H]5CC(C)(C)CC[C@]5(C)CC[C@@]4(C)[C@]3(C)CC[C@H]2C1(C)C  IC50 (48 h): 10.6 µM
CC[C@@]1(O)C(=O)OCc2c1cc1n(c2=O)Cc2cc3ccccc3nc2-1  IC50 (72 h): < 0.01 µM
C=C(Cl)C(=O)Nc1cc(Nc2nc(N3CCc4sccc4C3)c3sccc3n2)c(OC)cc1N(C)CCN(C)C  IC50 (MTT): 2.33 µM
O=C1NCCc2[nH]c(-c3ccncc3)cc21  IC50: 10 µM
COc1cc(Nc2nccc(-c3cnn4nc(OC)ccc34)n2)cc(C(F)(F)F)c1  IC50 (ATP luminescence): 0.33 µM
C=C(Cl)C(=O)Nc1cc(Nc2nc(Nc3cnn(C)c3)c3sccc3n2)c(OC)cc1N(C)CCN(C)C  IC50 (MTT): 3.22 µM
COc1cccc2c1C(=O)c1c(O)c3c(c(O)c1C2=O)C[C@@](O)(C(=O)CO)C[C@@H]3O[C@H]1C[C@H](N)[C@H](O)[C@H](C)O1  IC50 (SRB): 4.29 µM
OCC(CCc1ccc(O)cc1)c1ccc(O)cc1 (centres unmarked)  IC50 (MTT; 24 h): 55 µg/mL
CCC(=O)Nc1cc(Nc2nc(N3CCc4sccc4C3)c3cccnc3n2)c(OC)cc1N1CCN(C(C)=O)CC1  IC50 (MTT): > 50 µM
Cc1ccc(-c2ccc(CCCN(O)C(=O)CP(=O)(O)O)cc2)cc1  IC50 (MTT; 96 h): 229 µM
CCC(=O)Nc1cc(Nc2nc(N3CCOCC3)c3sccc3n2)c(OC)cc1N(C)CCN(C)C  IC50 (MTT): > 50 µM
C(/Cc1ccc(OCc2ccccc2)cc1)=C(\COCc1ccccc1)c1ccc(OCc2ccccc2)cc1  IC50 (MTT; 24 h): 48.3 µg/mL
C=CC(=O)Nc1cc(Nc2nc(Nc3cnn(C)c3)c3sccc3n2)c(OC)cc1N(C)CCN(C)C  IC50 (MTT): > 50 µM
Oc1ccc(C/C=C(/COCc2ccccc2)c2ccc(OCc3ccccc3)cc2)cc1  IC50 (MTT; 24 h): 27.9 µg/mL
C=CC(=O)Nc1cc(Nc2nc(N3CCc4sccc4C3)c3cccnc3n2)c(OC)cc1N1CCN(CCO)CC1  IC50 (MTT): 8.03 µM
COC/C(=C/Cc1ccc(OC)cc1)c1ccc(OC)cc1  IC50 (MTT; 24 h): 75.4 µg/mL
CC(=O)c1ccc(N=Nc2c(C(=O)O)cc(O)c(O)c2O)cc1  IC50 (MTT): 13.6 µM
CCC(=O)Nc1cc(Nc2nc(N3CCc4sccc4C3)c3cccnc3n2)c(OC)cc1N(C)C  IC50 (MTT): 4.95 µM
CC(=O)c1cccc(N=Nc2c(C(=O)O)cc(O)c(O)c2O)c1  IC50 (MTT): 9.5 µM
OC/C(=C/Cc1ccc(O)cc1)c1ccc(O)cc1  IC50 (MTT; 24 h): 44.9 µg/mL
Cc1ccc(-c2ccc(O)cc2)c(C(=C2C=CC(=O)C=C2)c2ccc(O)cc2)c1C#Cc1ccc(O)cc1  IC50 (MTT; 48 h): 15.5 µM
COc1cc(CNC(=O)CCCC/C=C/C(C)C)ccc1O  IC50 (SRB): 30.7 µM
